Consider two molecules from publication PMC10150624 (Journal of Enzyme Inhibition and Medicinal Chemistry, 2023).

For assay [1], the system named is H1975 cells. In words: Cell cycle progression by flow cytometry. It counts as cell-based. Conditions: 24 h. The procedure, abridged:
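H1975 cells seeded at 3 × 10^5/well and cultured 24 h, then treated with test compound (0.2, 1.0, 5 μM) for 24 h at 37 °C. Cells PBS-washed, fixed overnight in ice-cold 70% ethanol, washed again and stained with PI for 30 min at room temperature in the dark. DNA content analysed by flow cytometry to give the G2/M fraction against an untreated control.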

The subject of assay [2] is A549 cells. In words: AO/EB fluorescent staining, morphology of apoptotic cells. Conditions: A549 cells, 1, 5 or 10 μM, 48 h. It is filed as cell-based. The procedure, abridged: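 A549 cells seeded in 6-well plates at 3.6 × 10^5/mL and grown 24 h, then exposed to test compound for a further 48 h; untreated A549 cells served as control. Cells were stained for a few min with AO/EB dual fluorescent solution, then viewed and photographed by forward fluorescence microscopy for apoptotic morphology.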

Assay [3] addresses EGFR^L858R/T790M (Homo sapiens, UniProt P00533, L858R/T790M). In words: EGFR kinase inhibition by ELISA, L858R/T790M. It is filed as biochemical. To be noted: EGFR^L858R/T790M versus EGFR^WT, kinase assay.
In assay [4] the test system is A549 cells. In words: Wound healing. It is filed as cell-based. To be noted: 5 or 10 μM, 0, 24 and 48 h. The procedure, abridged:
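Wound-healing format with A549 cells at 3.6 × 10^5/well, exposed to test compound and imaged at 0, 24 and 48 h. Cell migration into the wound was assessed by microscopy and photography.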

Assay [5] concerns H1975 cells. In words: Apoptosis by flow cytometry, Annexin V/PI double staining. It is filed as cell-based. Conditions: H1975, 10 μM, 48 h; total apoptotic cells (Q2 + Q3). In a few lines:
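H1975 cells in log growth seeded at 3 × 10^5/well, held 24 h at 37 °C, 5% CO2, then exposed to test compound at several concentrations for 48 h. Cells harvested by trypsin, PBS-washed, stained with Annexin V-APC for 30 min and then PI for 3 min at room temperature in the dark, diluted in saline and read at once by flow cytometry. Total apoptotic fraction taken as Q2 + Q3.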
On the technique in general: Flow cytometry measures light scatter and fluorescence of single cells or particles in a stream.

The structures appear in SMILES notation.

Chain of EGFR^L858R/T790M (P00533 25-1210 T790M/L858R): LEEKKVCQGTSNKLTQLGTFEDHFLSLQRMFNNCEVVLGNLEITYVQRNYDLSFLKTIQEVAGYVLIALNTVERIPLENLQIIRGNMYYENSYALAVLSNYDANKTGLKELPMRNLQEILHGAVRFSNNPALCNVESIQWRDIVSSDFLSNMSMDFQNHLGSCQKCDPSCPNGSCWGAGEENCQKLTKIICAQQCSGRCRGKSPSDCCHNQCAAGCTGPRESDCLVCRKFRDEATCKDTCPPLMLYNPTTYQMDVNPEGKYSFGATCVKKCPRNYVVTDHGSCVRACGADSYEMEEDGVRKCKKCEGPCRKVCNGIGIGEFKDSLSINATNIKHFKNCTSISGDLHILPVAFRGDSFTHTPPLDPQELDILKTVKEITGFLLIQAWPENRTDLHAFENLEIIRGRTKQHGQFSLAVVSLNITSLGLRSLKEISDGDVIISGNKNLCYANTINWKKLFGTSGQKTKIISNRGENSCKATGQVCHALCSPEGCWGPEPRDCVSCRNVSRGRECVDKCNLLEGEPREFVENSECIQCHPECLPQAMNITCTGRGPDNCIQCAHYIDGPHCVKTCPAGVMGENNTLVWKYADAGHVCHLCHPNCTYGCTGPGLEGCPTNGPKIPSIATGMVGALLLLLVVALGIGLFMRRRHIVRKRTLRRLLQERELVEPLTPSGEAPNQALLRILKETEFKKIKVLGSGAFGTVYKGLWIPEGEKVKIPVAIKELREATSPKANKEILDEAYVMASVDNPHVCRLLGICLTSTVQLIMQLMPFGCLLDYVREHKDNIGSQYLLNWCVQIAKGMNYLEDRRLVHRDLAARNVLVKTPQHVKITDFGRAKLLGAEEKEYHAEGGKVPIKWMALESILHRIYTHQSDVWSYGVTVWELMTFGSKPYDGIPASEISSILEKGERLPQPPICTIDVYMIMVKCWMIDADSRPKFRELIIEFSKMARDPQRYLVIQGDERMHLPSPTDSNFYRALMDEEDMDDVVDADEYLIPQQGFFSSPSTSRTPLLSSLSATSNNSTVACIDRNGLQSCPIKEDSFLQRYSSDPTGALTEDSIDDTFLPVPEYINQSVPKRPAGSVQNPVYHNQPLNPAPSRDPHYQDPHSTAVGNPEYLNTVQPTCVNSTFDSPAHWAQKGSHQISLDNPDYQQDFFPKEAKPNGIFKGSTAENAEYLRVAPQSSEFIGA

With `C=C(Cl)C(=O)Nc1cc(Nc2nc(N3CCc4sccc4C3)c3sccc3n2)c(OC)cc1N(C)CCN(C)C` [Compound B1, 2-chloro-N-(5-((4–(6,7-dihydrothieno[3,2-c]pyridin-5(4H)-yl)thieno[3,2-d]pyrimidin-2-yl)amino)-2-((2-(dimethylamino)ethyl)(methyl)amino)-4-methoxyphenyl)acrylamide], the “percentage of G2/M-phase cells” value is on record as 24.41% in assay [1] (H1975, 0.2 μM); 27.68% in assay [1] (H1975, 1.0 μM); 31.47% in assay [1] (H1975, 5 μM). The “apoptosis induction, cell morphology” value in assay [2] was “induce apoptosis in A549 cells in a concentration-dependent manner”. Moreover, the “selectivity for EGFR^WT” value in assay [3] is recorded as “more than 76 fold”. Further, the wound healing result in assay [4] was “wound healing was slower in the treated group than that in the blank control group”. Besides, in assay [5], the apoptosis rate is recorded as 22.1%.

As to `C=C(Cl)C(=O)Nc1cc(Nc2nc(Nc3cnn(C)c3)c3sccc3n2)c(OC)cc1N(C)CCN(C)C` [Compound B7, 2-chloro-N-(2-((2-(dimethylamino)ethyl)(methyl)amino)-4-methoxy-5-((4-((1-methyl-1H-pyrazol-4-yl)amino)thieno[3,2-d]pyrimidin-2-yl)amino)phenyl)acrylamide], the “apoptosis induction, cell morphology” value in assay [2] is “induce apoptosis in A549 cells in a concentration-dependent manner”. For the same molecule, the “selectivity for EGFR^WT” value in assay [3] is “more than 16 fold”. In addition, the wound healing entry in assay [4] is “wound healing was slower in the treated group than that in the blank control group”.
